Results from ChEMBL document CHEMBL1154303, “Cytotoxic and antiplasmodial compounds from the roots of Strophioblachia fimbricalyx” (J Nat Prod, 2009).
In brackets after ≈: the same amount, converted by molar mass.

Assays:
[1] = test system: MCF7; test: Cytotoxicity against human MCF7 cells by SRB assay; format: functional, cell-based
[2] = test system: NCI-H187; test: Cytotoxicity against human NCI-H187 cells by SRB assay; format: functional, cell-based
[3] = test system: Radical scavenging activity; test: Antioxidant activity assessed as DPPH radical scavenging activity; format: functional
In short: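 DPPH radical-scavenging test run per a published method. Activity is expressed in µg/mL, and a positive control substance was included.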

[4] = test system: Vero; test: Cytotoxicity against african green monkey Vero cells by SRB assay; format: cell-based; conditions: Chlorocebus sabaeus
[5] = test system: Plasmodium falciparum; test: Antiplasmodial activity against multidrug-resistant Plasmodium falciparum K1 assessed as [G-3H]hypoxanthine uptake after 24 hrs by scintillation counting; format: functional, organism-based; conditions: K1, 24 h
In short: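 Microculture radioisotope technique on the multidrug-resistant K1 strain of P. falciparum; activity reported in µg/mL.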

[6] = test system: KB; test: Cytotoxicity against human KB cells by SRB assay; format: functional, cell-based

SMILES	IC50 [1] [µg/mL]	IC50 [2] [µg/mL]	IC50 [3] [µg/mL]	IC50 [4] [µg/mL]	IC50 [5] [µg/mL]	IC50 [6] [µg/mL]
COC1=Cc2c(cc(O)c3cc(C)c(OC)cc23)C(C)(C)C1=O	2.9 (≈ 9.28 µM)	0.8 (≈ 2.56 µM)	29.1 (≈ 93.2 µM)	3.1 (≈ 9.92 µM)	2.7 (≈ 8.64 µM)	0.8 (≈ 2.56 µM)
COc1cc2c(cc1C)c(OC)cc1cc(C)c(=O)c(OC)cc12	> 5	> 5	> 100	> 20	3.2 (≈ 9.87 µM)	4 (≈ 12.3 µM)
COc1cc2c(cc1C)c(OC)cc1cc(C)c(=O)cc(OC)c12	> 5	> 5	> 100	> 20	> 20	3.9 (≈ 12 µM)
C[C@H]1[C@@H](O)O[C@@H]2O[C@@]3(C)CC[C@H]4[C@H](C)CC[C@@H]1[C@@]24OO3 [ARTENIMOL]					0.004 (≈ 0.0141 µM)	
Cc1cc(C(C)(C)C)c(O)c(C(C)(C)C)c1 [BUTYLATED HYDROXYTOLUENE]			18.8 (≈ 85.3 µM)			
COc1cccc2c1C(=O)c1c(O)c3c(c(O)c1C2=O)C[C@@](O)(C(=O)CO)C[C@@H]3O[C@H]1C[C@H](N)[C@H](O)[C@H](C)O1 [DOXORUBICIN]		0.04 (≈ 0.0736 µM)				0.13 (≈ 0.239 µM)
Cc1c2ccncc2c(C)c2c1[nH]c1ccccc12 [ELLIPTECINE]		0.44 (≈ 1.79 µM)		0.48 (≈ 1.95 µM)		0.48 (≈ 1.95 µM)
COC1=Cc2c(cc(OC)c3cc(C)c(OC)cc23)C(C)(C)C1=O [TRIGONOSTEMONE]	> 5	> 5	> 100	> 20	> 20	> 5
